Test results published in ChEMBL document CHEMBL1811907, “Chemical and biological evaluation of dipeptidyl boronic acid proteasome inhibitors for use in prodrugs and pro-soft drugs targeting solid tumors” (J Med Chem, 2011).

Legend:
[1] = Inhibition of chymotrypsin-like activity of 20S proteasome using suc-LLVY-AMC as substrate preincubated for 10 mins before substrate addition at pH 7.6 by fluorescence assay
Method in brief: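 Inhibitor from 0.1 M ethanol stock diluted into pH 7.6 buffer (25 mM HEPES, 0.5 mM EDTA) and equilibrated overnight at room temperature (24 h per text). SDS-activated 20S proteasome preincubated 10 min with inhibitor before Suc-LLVY-AMC; fluorescence ex 360/em 460 nm after 30 min. Quadruplicates; variable-slope sigmoidal fit.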

[2] = Inhibition of chymotrypsin-like activity of 20S proteasome using suc-LLVY-AMC as substrate preincubated for 10 mins before substrate addition at pH 2.0 by fluorescence assay
Method in brief: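 Inhibitor from 0.1 M ethanol stock diluted into pH 2.0 buffer (0.148 M HCl, 0.052 M KCl) and equilibrated overnight at room temperature (24 h per text). 20S proteasome SDS-activated, preincubated 10 min with inhibitor; Suc-LLVY-AMC added; fluorescence (ex 360/em 460 nm) read after 30 min. Assay-well pH checked. Quadruplicates; variable-slope sigmoidal fit.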

[3] = Ratio of CC50 for human follicular small-cell lymphocytic leukemia cells to IC50 for chymotrypsin-like activity of 20S proteasome at pH 2.0
[4] = Inhibition of intracellular chymotrypsin-like activity of 20S proteasome in human HEK293 cells after 24 hrs by fluorescence plate reader; type: cell-based; settings: HEK293, 24 h
Method in brief: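 HEK 293 ZsGreen proteasome-sensor cells (stable ZsGreen–ornithine decarboxylase degron fusion, G418 maintenance) seeded 3.2 × 10⁴ per well, grown 24 h. Then 24 h with inhibitor at 37 °C, 5% CO₂. Cells lysed in HEPES/EDTA/5% Triton buffer for 1 h; fluorescence ex 485/em 535 nm. Quadruplicates; variable-slope sigmoidal fit.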

HEK293 = assay: Ratio of IC50 for intracellular chymotrypsin-like activity of 20S proteasome in human HEK293 cells to IC50 for in vitro chymotrypsin-like activity of 20S proteasome; type: cell-based
[5] = Cytotoxicity against human FSCLL cells after 24 hrs by MTT assay; type: cell-based
Method in brief: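 Cells seeded at 3.2 × 10⁴ per well, grown 24 h at 37 °C, 5% CO₂, then exposed to inhibitor dilutions 24 h. Inhibitor from 0.1 M ethanol stock, pre-equilibrated overnight in pH 2.0 or pH 7.6 buffer. MTT (5 mg/mL) added for 3 h; formazan dissolved overnight in acidic Triton/isopropanol; A570 read. Quadruplicates; variable-slope sigmoidal fit.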

[6] = Ratio of CC50 for human follicular small-cell lymphocytic leukemia cells to IC50 for intracellular chymotrypsin-like activity of 20S proteasome in human HEK293 cells

Compound | IC50 [1] [nM] | IC50 [2] [nM] | IC50 [4] [nM] | Ratio CC50/IC50 [3] | Ratio IC50 (HEK293) | CC50 at 24 h [5] [nM] | Ratio CC50/IC50 [6]
CC(C)C[C@H](NC(=O)[C@@H](N)CC(C)C)B(O)O | 170 | 66 | > 10000 |  | > 150 |  | 
CC(C)C[C@H](NC(=O)[C@@H](N)Cc1ccccc1F)B(O)O | 140 | 76 | 3100 |  | 41 |  | 
CC(C)C[C@H](NC(=O)[C@@H](N)C(C)(C)C)B(O)O | 150 | 100 | > 10000 | 7 | > 110 | 710 | <0.07
CC(C)C[C@H](NC(=O)[C@@H](N)Cc1ccc(O)cc1)B(O)O | 120 | 42 | > 10000 | 4 | > 240 | 160 | <0.02
CC(C)C[C@H](NC(=O)[C@@H](N)CC(C(=O)O)C(=O)O)B(O)O | 3000 | 600 | > 10000 |  | > 20 |  | 
CC(C)C[C@H](NC(=O)[C@@H](N)Cc1c(F)c(F)c(F)c(F)c1F)B(O)O | 470 | 170 | 3300 |  | 20 |  | 
CC(C)C[C@H](NC(=O)[C@H](CO)NC(=O)c1cnccn1)B(O)O | 18 | 16 | 2500 | 13 | 150 | 210 | 0.08
CC(C)C[C@H](NC(=O)[C@@H](N)CO)B(O)O | 1100 | 190 | > 10000 | 8.9 | > 50 | 1700 | <0.2
CC(C)C[C@H](NC(=O)[C@@H](N)C1CCCCC1)B(O)O | 900 | 240 | > 10000 |  | > 40 |  | 
CC(C)C[C@H](NC(=O)[C@@H](NC(=O)c1cnccn1)C(C)(C)O)B(O)O | 28 | 34 | 520 |  | 15 |  | 
CCCC[C@H](N)C(=O)N[C@@H](CC(C)C)B(O)O | 300 | 75 | > 10000 | 13 | > 130 | 950 | <0.1
CNCC(=O)N[C@@H](CC(C)C)B(O)O | 2200 | 39 | > 10000 | 4.1 | > 260 | 160 | <0.07
CC(C)C[C@H](NC(=O)[C@@H](N)Cc1cccc2ccccc12)B(O)O | 120 | 26 | 150 | 0.4 | 6 | 11 | 0.07
CC(C)C[C@H](NC(=O)[C@@H](N)Cc1ccc(F)c(F)c1)B(O)O | 150 | 81 | 2100 |  | 26 |  | 
CC[C@H](N)C(=O)N[C@@H](CC(C)C)B(O)O | 300 | 110 | > 10000 | 14 | > 90 | 1500 | <0.2

Continued by falling IC50 [1], values first:

IC50 [1] [nM] | IC50 [2] [nM] | IC50 [4] [nM] | Compound | Ratio CC50/IC50 [3] | Ratio IC50 (HEK293) | CC50 at 24 h [5] [nM] | Ratio CC50/IC50 [6]
5200 | 510 | > 1000 | CC(C)C[C@H](NC(=O)[C@@H](N)Cc1cnc[nH]1)B(O)O |  | > 20 |  | 
770 | 63 | > 10000 | CC(C)C[C@H](NC(=O)[C@@H](N)CC(N)=O)B(O)O |  | > 160 |  | 
610 | 36 | > 10000 | CC(C)C[C@H](NC(=O)CN(C)C)B(O)O |  | > 280 |  | 
540 | 110 | > 10000 | CCC[C@H](N)C(=O)N[C@@H](CC(C)C)B(O)O | 10 | > 90 | 1100 | <0.1
450 | 80 | > 10000 | CC(C)C[C@H](NC(=O)[C@@H](N)[C@@H](C)O)B(O)O | 30 | > 120 | 2500 | <0.3
400 | 50 | 1400 | CC(C)C[C@H](NC(=O)[C@@H](N)Cc1ccc(-c2ccccc2)cc1)B(O)O |  | 30 |  | 
350 | 110 | 1000 | CC(C)C[C@H](NC(=O)[C@@H](N)C(c1ccccc1)c1ccccc1)B(O)O |  | 9 |  | 
220 | 33 | 450 | CC(C)C[C@H](NC(=O)[C@@H](N)Cc1ccc2ccccc2c1)B(O)O |  | 13 |  | 
180 | 110 | 1800 | CC(C)C[C@H](NC(=O)CNC(=O)c1cnccn1)B(O)O |  | 16 |  | 
150 | 90 | > 10000 | CC(C)C[C@H](NC(=O)[C@@H](N)C(C)(C)O)B(O)O |  | > 110 |  | 
130 | 60 | > 10000 | CC(C)C[C@H](NC(=O)[C@@H](N)Cc1ccc(F)cc1)B(O)O | 1.3 | > 170 | 79 | <0.01
110 | 82 | 1300 | CC(C)C[C@H](NC(=O)[C@@H](N)Cc1cccc(F)c1)B(O)O |  | 16 |  | 
100 | 29 | > 1000 | CC(C)C[C@H](NC(=O)[C@@H](N)Cc1c[nH]c2ccccc12)B(O)O | 14 | > 30 | 400 | <0.4
100 | 43 | 790 | CC(C)C[C@H](NC(=O)[C@@H](N)Cc1cc(F)cc(F)c1)B(O)O | 1 | 18 | 47 | 0.06
25 | 12 | 790 | CC(C)C[C@H](NC(=O)[C@@H](NC(=O)c1cnccn1)[C@@H](C)O)B(O)O | 8 | 65 | 100 | 0.12
